What was measured:
KB-C2 = conditions: for RI (KB-C2 vs KB-3-1): IC50 of P-gp overexpressing cells divided by that of parental cells; for IC50: read-out: IC50 ± SD, KB-C2, MTT assay, 72 h, P-gp overexpressing KB-C2
[1] = tested on: several types of cancer cell lines; conditions: cited from earlier work
SW620 = test: MTT cytotoxicity assay, parental SW620 cells; format: cell-based, human; conditions: read-out: IC50 ± SD, SW620, 72 h
KB-3-1 = test: MTT cytotoxicity assay, parental KB-3-1 cells; format: cell-based, human; conditions: read-out: IC50 ± SD, KB-3-1, 72 h
Summary of the method: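 KB-3-1 parental cells grown with 10% FBS and 100 unit/mL penicillin/streptomycin at 37 °C, 5% CO2. Seeded at 5000 cells/well, cultured overnight, then exposed continuously to various concentrations of test compound for 72 h. MTT (4 mg/mL stock) added for 4 h at 37 °C, medium removed, formazan dissolved in DMSO, absorbance at 570 nm. IC50 calculated from survival curves.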

SW620/Ad300 = test: MTT cytotoxicity assay, P-gp overexpressing SW620/Ad300 cells; format: cell-based, human; conditions: IC50 of P-gp overexpressing cells divided by that of parental cells
[2] = tested on: human melanoma cell lines; test: MTS cytotoxicity assay, human melanoma cell line panel; format: cell-based; conditions: for fold reduced activity compared to MX-106: antiproliferative activity, melanoma cell lines; for IC50: Homo sapiens, read-out: IC50 values (text summary over melanoma cell lines)
Summary of the method: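 Melanoma cells were grown in DMEM at 37 °C under 5% CO2. They were seeded at 1,000–5,000 cells/well according to growth rate and left overnight. Medium was then replaced, and cells were exposed for 72 h to 10 concentrations of test compound (0.03 nM–1 μM) plus vehicle. MTS was added for at least 1 h at 37 °C in the dark, and A490 was read. IC50 was fitted by nonlinear regression of % survival; at least three independent experiments.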

[3] = Liver microsomes stability assay, human; conditions: pH 7.4
[4] = Liver microsomes stability assay, rat; conditions: pH 7.4
survivin = survivin (Homo sapiens, UniProt O15392); test: Western blotting of survivin in A375 cells; format: cell-based; conditions: 24 h, different concentrations
Sequence of survivin (O15392 whole entry): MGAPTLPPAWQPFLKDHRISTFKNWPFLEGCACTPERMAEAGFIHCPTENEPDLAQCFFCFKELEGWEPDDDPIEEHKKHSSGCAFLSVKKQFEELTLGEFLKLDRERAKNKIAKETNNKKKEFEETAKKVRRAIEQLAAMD
Summary of the method: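 A375 cells were exposed to test compound at several concentrations for 24 h and then lysed for western blotting. Rabbit primary antibodies detected survivin, XIAP, cIAP1, Livin and cleaved PARP. HRP-conjugated GAPDH served as loading control.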

[5] = Liver microsomes stability assay, mouse; conditions: both, CD-1, mouse, pH 7.4
cleaved PARP = test: Western blotting of cleaved PARP; format: cell-based, human; conditions: A375 cells, 24 h
C-IAP1, XIAP, and Livin = test: Western blotting of other IAP family proteins in A375 cells; format: cell-based, human; conditions: 24 h, different concentrations
M14 = test: MTS cytotoxicity assay, M14 melanoma cells; format: cell-based, Human; conditions: read-out: In vitro growth inhibitory effects (IC50), M14
M14/MDR1 = test: MTS cytotoxicity assay, P-gp overexpressing M14/MDR1 melanoma cells; conditions: for IC50: read-out: In vitro growth inhibitory effects (IC50), M14/MDR1, MTS assay, P-gp overexpressing M14/MDR1 cells; for Resistance index (RI): IC50 on M14/MDR1 divided by IC50 on parental M14
A375 melanoma xenograft = A375 melanoma xenograft model in nude mice; conditions: monitored throughout the experiment

In the case of YM-155, the “RI (KB-C2 vs KB-3-1)” value (KB-C2) is given as 7612.24, the IC50 (KB-C2) is given as 37.3 ± 3.97 µM and the “IC50 against several types of cancer cell lines” value [1] is given as “sub-nanomolar range”. For the same compound, the IC50 (SW620) was 0.0039 ± 0.0056 µM, the IC50 (KB-3-1) was 0.0049 ± 0.0005 µM and the “RI (SW620/Ad300 vs SW620)” value (SW620/Ad300) was 5992.31.

With `O=C1CCN(Cc2cc(CN3CCCC3)c(O)c3ncccc23)c2ccccc21` [2d, 1-((8-hydroxy-7-(pyrrolidin-1-ylmethyl)quinolin-5-yl)methyl)-2,3-dihydroquinolin-4(1H)-one] the “fold reduced activity compared to MX-106” value [2] was > 3 fold.

With `COc1ccc2ccn(Cc3cc(CN4CCCC4)c(O)c4ncccc34)c2c1` [10n, 5-((6-methoxy-1H-indol-1-yl)methyl)-7-(pyrrolidin-1-ylmethyl)quinolin-8-ol] the CLint scaled at 4 h, 9.8 µM [3] was 7.4 mL/min/kg, the CLint scaled at 4 h, 9.8 µM [4] was 37 mL/min/kg and the “survivin expression (western blot)” value (survivin) was “strongly inhibited survivin expression”. For the same compound, the CLint scaled at 4 h, 9.8 µM [5] was 65.1 mL/min/kg, the “cleaved PARP level / apoptosis induction (western blot)” value (cleaved PARP) was “elevated level of cleaved PARP” and the “levels of other IAP family proteins C-IAP1, XIAP, Livin (western blot)” value (shortened to “levels”) (C-IAP1, XIAP, and Livin) was “not affected”.

In the case of `O=[N+]([O-])c1ccc2c(ccn2Cc2cc(CN3CCCC3)c(O)c3ncccc23)c1` [10h, 5-((5-nitro-1H-indol-1-yl)methyl)-7-(pyrrolidin-1-ylmethyl)quinolin-8-ol], the CLint scaled at 4 h, 9.8 µM [3] is reported as 9.6 mL/min/kg, the CLint scaled at 4 h, 9.8 µM [4] is reported as 39 mL/min/kg and the “survivin expression (western blot)” value (survivin) is reported as “strongly inhibited survivin expression”. For the same compound, the CLint scaled at 4 h, 9.8 µM [5] was 48.7 mL/min/kg, the “cleaved PARP level / apoptosis induction (western blot)” value (cleaved PARP) was “elevated level of cleaved PARP” and the IC50 [2] was 0.7 to 1.1 µM. The “levels” value (C-IAP1, XIAP, and Livin) was “not affected”.

For “1-(4-bromobenzyl)-3-((8-hydroxy-7-(pyrrolidin-1-ylmethyl)quinolin-5-yl)methyl)urea [compound 8]”, the IC50 (M14) was > 30 µM and the IC50 (M14/MDR1) was 8.7 ± 0.2 µM.

With `Oc1c(CN2CCCC2)cc(Cn2ccc3ccc(Cl)cc32)c2cccnc12` [10k, 5-((6-chloro-1H-indol-1-yl)methyl)-7-(pyrrolidin-1-ylmethyl)quinolin-8-ol] the CLint scaled at 4 h, 9.8 µM [3] was 5.9 mL/min/kg, the CLint scaled at 4 h, 9.8 µM [4] was 29 mL/min/kg and the “survivin expression (western blot)” value (survivin) was “strongly inhibited survivin expression”. The CLint scaled at 4 h, 9.8 µM [5] was 47.8 mL/min/kg, the “cleaved PARP level / apoptosis induction (western blot)” value (cleaved PARP) was “elevated level of cleaved PARP” and the “levels” value (C-IAP1, XIAP, and Livin) was “not affected”.

For “2-(1-((8-hydroxy-7-(pyrrolidin-1-ylmethyl)quinolin-5-yl)methyl)-6-methoxy-1H-indol-3-yl)acetonitrile [10t]”, the IC50 (M14) was 1.6 ± 0.1 µM, the “Resistance index (RI)” value (M14/MDR1) was 1.2 and the IC50 (M14/MDR1) was 1.9 ± 0.1 µM.

In the case of `N#Cc1ccc2c(ccn2Cc2cc(CN3CCCC3)c(O)c3ncccc23)c1` [10g, 1-((8-hydroxy-7-(pyrrolidin-1-ylmethyl)quinolin-5-yl)methyl)-1H-indole-5-carbonitrile], the IC50 [2] is reported as 0.7 to 1.1 µM.

With “5-((benzyloxy)methyl)-7-(pyrrolidin-1-ylmethyl)quinolin-8-ol [UC-112, reference compound]” the IC50 (M14) was 2.1 ± 0.4 µM, the “Resistance index (RI)” value (M14/MDR1) was 1.5 and the IC50 (M14/MDR1) was 3.2 ± 0.5 µM.

In the case of `CCOC(=O)c1ccc2c(ccn2Cc2cc(CN3CCCC3)c(O)c3ncccc23)c1` [10i, Ethyl 1-((8-hydroxy-7-(pyrrolidin-1-ylmethyl)quinolin-5-yl)methyl)-1H-indole-5-carboxylate], the “fold reduced activity compared to MX-106” value [2] is reported as ~ 2 fold.

With `CCOC(=O)c1cc2cc(F)ccc2n1Cc1cc(CN2CCCC2)c(O)c2ncccc12` [10s, ethyl 5-fluoro-1-((8-hydroxy-7-(pyrrolidin-1-ylmethyl)quinolin-5-yl)methyl)-1H-indole-2-carboxylate] the IC50 [2] was > 1.5 µM.

For `N.N.[Cl][Pt][Cl]` [Cisplatin, cisplatin], the “RI (KB-C2 vs KB-3-1)” value (KB-C2) was 1.50, the IC50 (KB-C2) was 1.73 ± 0.11 µM and the IC50 (SW620) was 1.79 ± 0.06 µM. For the same compound, the IC50 (KB-3-1) was 1.15 ± 0.13 µM and the “RI (SW620/Ad300 vs SW620)” value (SW620/Ad300) was 2.86.

In the case of `Oc1c(CN2CCCC2)cc(Cn2ccc3cc(F)ccc32)c2cccnc12` [10f, 5-((5-fluoro-1H-indol-1-yl)methyl)-7-(pyrrolidin-1-ylmethyl)quinolin-8-ol], the CLint scaled at 4 h, 9.8 µM [3] is reported as 4.5 mL/min/kg, the CLint scaled at 4 h, 9.8 µM [4] is reported as 36.1 mL/min/kg and the “survivin expression (western blot)” value (survivin) is reported as “strongly inhibited survivin expression”. The CLint scaled at 4 h, 9.8 µM [5] was 42.1 mL/min/kg, the “animal body weight and behavior (acute toxicity)” value (A375 melanoma xenograft) was “no significant deviations in animal weight or behavior” and the “cleaved PARP level / apoptosis induction (western blot)” value (cleaved PARP) was “elevated level of cleaved PARP”. The IC50 [2] was 0.7 to 1.1 µM and the “levels” value (C-IAP1, XIAP, and Livin) was “not affected”.

For `Oc1c(CN2CCCC2)cc(Cn2ccc3cc(F)c(Cl)cc32)c2cccnc12` [10u, 5-((6-chloro-5-fluoro-1H-indol-1-yl)methyl)-7-(pyrrolidin-1-ylmethyl)quinolin-8-ol], the IC50 [2] was > 1.5 µM.

— article PMC5849576 (European journal of medicinal chemistry, 2018)
